Assay [1] has as its system CaM. Conditions: in vivo CaM binding, cited from earlier work.
Assay [2] deals with Ca^2+/CaM. In words: ITC binding to Ca^2+/CaM. The conditions noted are these: buffer B (20 mM HEPES pH 8.0, 100 mM NaCl, 10 mM CaCl2), 24°C, single-site fitting model. In outline:
(§1)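 CaM (His6-tagged, E. coli-expressed; mutants made by inverse PCR) is injected into full-length wild-type or point-mutant Nm/Ng, or into synthetic IQ peptides (Nm 34–57, Ng 27–50). Apo and mutant CaM are in buffer A; Ca2+/CaM is in buffer B. Samples are degassed. VP-ITC or iTC200, 24°C, 10 (or 2) μl injections at 5 (or 2) min intervals. Buffer-titration dilution heats are subtracted, and a single-site fit gives Ka.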

For assay [3], the system named is apoCaM. In words: ITC binding to apo CaM. Conditions: for Association constant Ka: apoCaM, buffer A (20 mM Imidazole pH 8.0, 100 mM NaCl, 2 mM EGTA), 24°C, single-site fitting model. The essentials:
as §1

Assay [4] deals with CaMWT. In words: ITC binding to wild-type CaM. The conditions noted are these: point mutants of Nm/Ng. In outline:
as §1

The conditions of assay [5]: Ser36-phosphorylated; cited from earlier work.
Assay [6] deals with synaptic transmission, CA1 hippocampal synapses. Conditions: cited from earlier work.
Assay [7] deals with CaME85A/F142A. In words: ITC binding to CaM double mutant E85A/F142A. The conditions noted are these: buffer A (20 mM Imidazole pH 8.0, 100 mM NaCl, 2 mM EGTA), 24°C. The essentials: as §1

Where two headings read alike, the source gives them in different places.

As for “Arg38Gln (R38Q): Ng point mutant Arg38Gln (literature)”, the values for the Ng-CaM binding entry in assay [1] and in assay [1] (listed as Arg38Gln) were “reduce Ng-CaM binding” and “reduce the binding strength”, respectively.

Take “Ile33Gln (I33Q): Ng point mutant Ile33Gln (literature)”: the Ng-CaM binding result in assay [1] was “completely inhibits the binding”.

As for “NgIQ: synthetic wild-type IQ motif peptide of Ng, aa27–50 (NAAAAKIQASFRGHMARKKIKSGE)”, the “Association constant Ka” value is recorded as 0.3 10^6 M^−1 in assay [2] and 2.3 10^6 M^−1 in assay [3].

Take “NgR38A: full-length Ng point mutant Arg38Ala; GFP-tagged in the electrophysiology experiments”: in assay [4], the “binding to CaM (in words)” value is recorded as “completely abolish”. Moreover, the “binding to apo CaM (in words)” value in assay [3] (mutant Ng) is “does not bind to the apo CaM”.

In the case of “NmIQ: synthetic wild-type IQ motif peptide of Nm, aa34–57”, the “Association constant Ka” value was 1.6 10^6 M^−1 in assay [2] and 25 10^6 M^−1 in assay [3].

As for “Ser36-phosphorylated Ng: Ng phosphorylated at Ser36 by PKC [reference compound]”, the “binding to CaM and phosphatidic acid” value in assay [5] is “unable to bind CaM and phosphatidic acid”. Further, the synaptic strength result in assay [6] (Ser36-phosphorylated) is reported as “unable to enhance synaptic strength”.

On to “Ser36Asp (S36D): Ng point mutant Ser36Asp (literature)”, for which the Ng-CaM binding result in assay [1] is on record as “reduce Ng-CaM binding”.

neurogranin [NgWT]: the “Association constant Ka” value in assay [2] is reported as 0.96 10^6 M^−1; in assay [3], 23 10^6 M^−1. Further, in assay [3] (in words), the “affinity to apo CaM relative to Ca^2+/CaM” value is listed as “higher affinity than that to Ca^2+/CaM”. The “synaptic transmission / strength” value in assay [6] (overexpression, listed as wild-type Ng) was “potentiates synaptic transmission”. Moreover, the synaptic strength entry in assay [6] (through interaction with CaM) is on record as “enhances synaptic strength”.

On to neuromodulin [NmWT], for which the entries for the “Association constant Ka” value in assay [2], in assay [7] and in assay [3] were 0.52 10^6 M^−1, 0.46 10^6 M^−1 and 7.9 10^6 M^−1, respectively.

(Values after PMC3589724 (Scientific Reports, 2013).)
